Assay results reported in ChEMBL document CHEMBL4177589, “In silico analysis and in vitro evaluation of immunogenic and immunomodulatory properties of promiscuous peptides derived from Leishmania infantum eukaryotic initiation factor” (2017).
The source made the active and inactive calls. The calls are words filed in the database; no cut-off is given here.

Legend:
Splenocyte = test: Induction of cell proliferation in splenocytes isolated from BALB/c mouse infected with Leishmania major MRHO/SU/59/P, zymodeme LV39 assessed as increase in [3H]-thymidine incorporation at 1 to 10 ug/ml […] and measured after 18 hrs by liquid scintillation counter method; format: functional, cell-based
Procedure, shortened: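 Female BALB/c mice were infected subcutaneously with 2×10^6 stationary-phase L. major promastigotes. Splenocytes were taken one month later and plated in triplicate at 2×10^6 cells/mL with peptide at 1, 5 or 10. Cultures ran 96 h at 37°C, 5% CO2, with 3H-thymidine (2 µCi/mL) added for the last 18 h and read by scintillation. The result is Δcpm against medium wells; Δcpm >2000 with SI >2 counted as positive.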

BMDC [1] = test: Immunomodulatory activity in LPS stimulated BALB/c mouse bone marrow-derived dendritic cells assessed as increase in IL-12 level at 10 ug/ml after 24 hrs by FACS analysis (reference value: 44%); format: functional
BMDC [2] = test: Immunomodulatory activity in […] mouse bone marrow-derived dendritic cells assessed as up-regulation of co-stimulatory molecules at 10 ug/ml after 24 hrs by FACS analysis; format: functional, cell-based
BMDC [3] = test: Immunomodulatory activity in LPS stimulated BALB/c mouse bone marrow-derived dendritic cells assessed as increase in IFN-gamma level at 10 ug/ml after 24 hrs by FACS analysis (reference value: 20%); format: functional
BMDC [4] = test: Immunomodulatory activity in LPS stimulated BALB/c mouse bone marrow-derived dendritic cells assessed as increase in IL-4 level at 10 ug/ml after 24 hrs by FACS analysis (reference value: 48%); format: functional
BMDC [5] = test: Immunomodulatory activity in LPS stimulated BALB/c mouse bone marrow-derived dendritic cells assessed as increase in IL-10 level at 10 ug/ml after 24 hrs by FACS analysis (reference value: 27%); format: functional
BMDC [6] = test: Immunomodulatory activity in […] mouse bone marrow-derived dendritic cells assessed as increase in IL-12 level at 10 ug/ml after 24 hrs by FACS analysis; format: functional, cell-based
BMDC [7] = test: Immunomodulatory activity in […] mouse bone marrow-derived dendritic cells assessed as increase in IL-10 level at 10 ug/ml after 24 hrs by FACS analysis; format: functional, cell-based
BMDC [8] = test: Immunomodulatory activity in LPS stimulated BALB/c mouse bone marrow-derived dendritic cells assessed as up-regulation of TNF-alpha mRNA expression at 10 ug/ml after 2 to 12 hrs by qPCR analysis; format: functional, cell-based
Procedure, shortened: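 Day-9 BM-DCs (5×10^6 per group) were cultured with peptide for 2, 6 and 12 h, with LPS and medium controls. TNF-α mRNA was measured by RT and semi-quantitative PCR, and products were run on 2% agarose gels. Band densitometry was normalised to β-actin and given as arbitrary units, from three independent experiments.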

BMDC [9] = test: Immunomodulatory activity in LPS stimulated BALB/c mouse bone marrow-derived dendritic cells assessed as increase in surface CD80 expression at 10 ug/ml after 24 hrs by FACS analysis (reference value: 26%)
BMDC [10] = test: Immunomodulatory activity in LPS stimulated BALB/c mouse bone marrow-derived dendritic cells assessed as increase in surface CD86 expression at 10 ug/ml after 24 hrs by FACS analysis (reference value: 58%)

H-PKDIQVALFSATMPEEVL-OH was tested, and the Activity (Splenocyte) was “Active” and the Activity (BMDC [1]) was “inactive”.
In the case of H-TRELALQTAEVISRIGE-OH, the Activity (Splenocyte) is reported as “Active” and the Activity (BMDC [1]) is reported as “inactive”.
In the case of H-KPSSIQQRAIAPFTRGG-OH, the Activity (Splenocyte) is reported as “Active” and the Activity (BMDC [1]) is reported as “inactive”.
With H-IQQRAIAPFTRGGDII-OH the Activity (Splenocyte) was “Active”, the Activity (BMDC [2]) was “Active” and the Activity (BMDC [1]) was 65%. It also gave an Activity (BMDC [3]) of 40%, an Activity (BMDC [4]) of 64% and an Activity (BMDC [5]) of 43%. The Activity (BMDC [6]) was “Active”, the Activity (BMDC [7]) was “Active” and the Activity (BMDC [8]) was “Active”. The Activity (BMDC [9]) was 43% and the Activity (BMDC [10]) was 77%.
H-FLDDQPGVRPIPSFDDM-OH was tested, and the Activity (Splenocyte) was “Active” and the Activity (BMDC [1]) was “inactive”.
